Consider one substance from publication PMC4094378 (European journal of medicinal chemistry, 2014).

One test concerns LoVo cells. The test can be described thus: Cell growth inhibitory activity. The note with it: read-out: IC50 LoVo; 72 h, MTT; mean ± SE. The class given is cell-based, human. Put shortly:
(§1)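 Jurkat, CEM and SEM cells were grown in RPMI-1640, and HeLa, MCF-7, HT-29 and LoVo in DMEM, each with 10% FBS and penicillin/streptomycin. Wells got 8 × 10^3 cells and were preincubated 18 h at 37 °C in 5% CO2. Test compound from a 10 mM DMSO stock was diluted in medium (final DMSO ≤0.25%) and applied for 72 h. Read-out was MTT. IC50 is the concentration giving 50% inhibition of proliferation, from dose–response curves of ≥3 independent experiments, mean ± SE.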

The test system of a further test is CEM cells. As to the kind of experiment: Cell growth inhibitory activity. The class given is cell-based, human. The following applies: read-out: IC50 CEM; 72 h, MTT; mean ± SE. Put shortly: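 Human T-cell leukemia cells grown in RPMI-1640 with 10% FBS, penicillin G 115 units/mL and streptomycin 115 μg/mL. 8 × 10^3 cells/well were preincubated 18 h at 37 °C, 5% CO2, then exposed to graded compound concentrations in complete medium from 10 mM DMSO stocks (final DMSO ≤0.25%) for 72 h at 37 °C. Viability was read by MTT, and IC50 is the concentration inhibiting proliferation by 50%.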

In another test the test system is Jurkat cells. As to the kind of experiment: Cell growth inhibitory activity. The format is cell-based, human. The following applies: read-out: IC50 Jurkat; 72 h, MTT; mean ± SE. Put shortly: as §1
Test [1] deals with panel of seven human cancer cell lines. The test can be described thus: Antiproliferative activity across the panel of seven cancer cell lines. The class given is cell-based. The note with it: 4′-methoxy replaced by 4′-ethoxy. Put shortly: as §1
The next test relates to HT-29 cells. The test can be described thus: Cell growth inhibitory activity. The format is cell-based, human. The following applies: read-out: IC50 HT-29; 72 h, MTT; mean ± SE. In a few lines: as §1
For the next test, the system named is MCF-7 cells. The test can be described thus: Cell growth inhibitory activity. The class given is cell-based, human. The note with it: read-out: IC50 MCF-7; 72 h, MTT; mean ± SE. Put shortly:
as §1

A further test concerns SEM cells. The test can be described thus: Cell growth inhibitory activity. The format is cell-based, human. The note with it: read-out: IC50 SEM; 72 h, MTT; mean ± SE. Put shortly: as §1
The next test concerns HeLa cells. The test can be described thus: Cell growth inhibitory activity. The format is cell-based, human. The following applies: read-out: IC50 HeLa; 72 h, MTT; mean ± SE. In a few lines:
as §1

“2-Bromo-N-(4-{(1E)-3-oxo-3-[(4-ethoxyphenyl)amino] prop-1-en-1-yl}phenyl)-acrylamide [4j]”: the concentration for half-maximal inhibition (IC50) (as a rule, the concentration that inhibits the measured activity by half) in the test with LoVo cells was found to be 850 ± 30 nM; in the test on CEM cells, 98 ± 33 nM; in the test with Jurkat cells it was 930 ± 120 nM; in the test on HT-29 cells it was 3.4 ± 0.3 µM; in the test with MCF-7 cells it was 5.5 ± 1 µM; in the test on SEM cells it was 180 ± 40 nM. The half-inhibitory concentration (IC50) in the test with HeLa cells was found to be 2000 ± 130 nM. In addition, the “fold reduction in activity vs 4i” value in test [1] is recorded as 2–4 fold.
